# ABHD5 PLIN5 PPI: blocks binding of human ABHD5 to perilipin-5 | AID 602281 | Q00G26+Q8WTS1 | inhibition, % at 4 µM | actives 0.78% (n = 360,000) | Split G. princeps luciferase complementation, luminescence, 4 h;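 active = inhibition above the mean inhibition across every tested compound plus 3 SD, cut at about 22% in these data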;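 also: 0% = DMSO only wells and the 100% control is not disclosed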
# Granule exo inh: lytic granule exocytosis inhibition. AID 651702. actives 0.66% (n = 360,000). inhibition, % at 10 µM. TALL-104 LAMP-1 surface exposure, flow cytometry; cells stimulated with thapsigargin and PMA;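 active = inhibition above about 55%, limit read from the data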
# UPR XBP1 act: activators of adaptive arm of unfolded protein response (XBP1); activation, % at 20 µM; CHO-XBP1 luciferase reporter, IRE1-XBP1 UPR activation, luminescence; percent of tunicamycin response, DMSO as zero; actives 0.33% (n = 330,000);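 active = versus positive control, 20 µM dose yields 30% or more activation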;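 also: 100% = tunicamycin at 10 µg/mL and 0% = DMSO only wells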
#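 Material: CHO cell line with stable XBP1 luciferase reporter; schedule: 16-18 h cell attachment at 37 °C, then 6 h compound exposure; signal: glow luminescence from Steady-Glo reagent; medium: serum-containing F12 medium, 10% FBS; benchmarks: tunicamycin 10 µg/mL and vehicle-only wells; read-out: percent activation relative to tunicamycin reference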
# UPR CHOP act: activators of apoptotic arm of unfolded protein response (CHOP); activation, % at 10 µM; actives 0.34% (n = 330,000); CHO-CHOP luciferase reporter, UPR activation, luminescence; percent of tunicamycin response over DMSO baseline;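 active = at 10 µM dose, activation of 40% or more, normalized to positive control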;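 also: 100% = tunicamycin at 10 µg/mL and 0% = DMSO alone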
#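 Material: CHO-CHOP cells, stable luciferase reporter of PERK-eIF2a-CHOP signalling; quantity: 500 reporter cells seeded per well; buffer or medium: F12 medium containing 10% fetal bovine serum; compound: one dose, 10 µM in 0.5% DMSO; incubation: 6 h compound treatment, 37 °C; measured by: Steady-Glo luciferase luminescence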
# Mdm2 MdmX PPI: inhibitors of human Mdm2/MdmX interaction. actives 3% (n = 330,000). O15151+Q00987. SaOS-2 split-luciferase Mdm2/MdmX complementation, luminescence. AID 485346. inhibition, % at 8 µM;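 active = inhibition of at least 50% at 8 µM in the primary screen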
# Target sequence (O15151 whole entry, looked up): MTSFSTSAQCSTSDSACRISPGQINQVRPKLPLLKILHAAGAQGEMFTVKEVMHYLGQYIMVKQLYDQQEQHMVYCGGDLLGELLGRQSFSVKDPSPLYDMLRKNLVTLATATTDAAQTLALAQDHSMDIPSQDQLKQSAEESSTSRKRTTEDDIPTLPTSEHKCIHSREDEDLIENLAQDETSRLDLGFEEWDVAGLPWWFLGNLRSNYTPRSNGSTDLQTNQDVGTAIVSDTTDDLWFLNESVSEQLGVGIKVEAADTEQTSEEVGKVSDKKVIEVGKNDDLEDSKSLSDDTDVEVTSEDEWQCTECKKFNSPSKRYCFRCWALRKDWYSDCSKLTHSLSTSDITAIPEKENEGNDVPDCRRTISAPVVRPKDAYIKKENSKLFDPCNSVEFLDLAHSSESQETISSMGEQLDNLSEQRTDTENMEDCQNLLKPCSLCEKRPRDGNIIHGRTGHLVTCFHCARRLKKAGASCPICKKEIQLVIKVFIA
# Target sequence (Q00987 whole entry, looked up): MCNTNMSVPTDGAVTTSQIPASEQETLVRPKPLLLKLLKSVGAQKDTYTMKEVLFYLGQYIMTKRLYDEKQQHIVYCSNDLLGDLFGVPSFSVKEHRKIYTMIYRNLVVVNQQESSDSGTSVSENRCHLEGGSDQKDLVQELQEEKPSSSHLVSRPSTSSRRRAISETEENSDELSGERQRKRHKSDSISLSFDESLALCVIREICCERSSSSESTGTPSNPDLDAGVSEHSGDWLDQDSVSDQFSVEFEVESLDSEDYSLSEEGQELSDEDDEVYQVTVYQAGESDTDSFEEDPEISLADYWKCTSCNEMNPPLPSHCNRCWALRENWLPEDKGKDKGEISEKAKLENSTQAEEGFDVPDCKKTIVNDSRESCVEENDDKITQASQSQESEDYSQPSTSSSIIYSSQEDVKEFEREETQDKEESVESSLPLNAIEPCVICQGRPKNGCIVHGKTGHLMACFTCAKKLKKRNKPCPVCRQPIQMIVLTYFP
# Mdm2 MdmX conf: confirmation of human Mdm2/MdmX interaction inhibitors; Mdm2-MdmX binding, luminescent assay; AID 489028; actives 55% (n = 10,000); shares compounds with Mdm2 MdmX PPI; inhibition, % at 8 µM; in the data active = inhibition above about 40%
# FLuc counter: inhibits full-length luciferase, flagging false Mdm2/MdmX hits; shares compounds with Mdm2 MdmX PPI; SaOS-2 full-length luciferase counterscreen, luminescence; inhibition, % at 8 µM; actives 77% (n = 6,200);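 active = mean inhibition at 8 µM reaching about 37%, which flags the compound as non-specific, limit read from the data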;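 also: p53-null SaOS-2 cells with luciferase driven by a doxycycline-inducible promoter; compound on cells about two nights before reading with doxycycline added after day one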
# * hit, by the source's call; ? = inconclusive; · = no result given. A selection: hits, their analogues and other compounds. The true share with any hit is near 4%.
SMILES,ABHD5 PLIN5 PPI,Granule exo inh,UPR XBP1 act,UPR CHOP act,Mdm2 MdmX PPI,Mdm2 MdmX conf,others
CCNS(=O)(=O)c1ccc(CCC(=O)N2CCN(c3ccccc3F)CC2)cc1,3,-5,-3,0,-9,·,
COc1cccc(C2C(C(=O)OC(C)C)=C(C)N=c3s/c(=C\c4ccc(C(=O)O)cc4)c(=O)n32)c1 (stereo not given),2,20,4,1,1,·,
CC(=O)Nc1sc(C)c(C)c1C(=O)OCC(=O)N(CC(C)C)c1c(N)n(Cc2ccccc2)c(=O)[nH]c1=O,-8,-9,1,1,100*,19,
CC(NC(=O)c1ccc(CS(C)(=O)=O)cc1)c1ccc(-n2ccnc2)cc1 (stereo not given),7,-3,-2,1,-10,·,
CCN(CC)CCNC(=O)c1ccc(NC(=O)Cc2ccc(OC)c(S(=O)(=O)N3CCOCC3)c2)cc1,4,14,·,·,·,·,
N#CC1=C(N)NC(SCc2ccccc2)=C(C#N)C12CCCCC2,-8,4,-2,-1,64*,61*,FLuc counter=72*
Cc1coc2c1c(C)cc1oc(=O)c(CC(=O)NCC(=O)NCC(=O)O)c(C)c12,11,?,2,1,-2,·,
N#C/C(=C(/O)c1ccc([N+](=O)[O-])s1)c1nc2ccccc2[nH]1,-10,19,1,1,89*,83*,FLuc counter=68*
CC(C)c1ccccc1OCC(=O)N1CCCCCCC1,1,0,-5,0,17,·,
Cc1c(C2(O)CCCCC2)[nH]c2ccc(C(F)(F)F)cc12,-11,10,1,5,66*,31,FLuc counter=62*
Cc1c(Cl)cccc1N/C(SCC(=O)N1CCCCCC1)=C(/C#N)c1nc2ccccc2s1,0,-1,4,3,91*,66*,FLuc counter=36
CC(=O)Nc1ccc(NC(=O)c2nc(S(=O)(=O)Cc3cccc(C)c3)ncc2Cl)cc1,66*,-5,-11,-11,86*,66*,FLuc counter=51*
Cc1cc(NC(=O)c2c(F)c(F)c(F)c(F)c2F)no1,-3,0,-1,-1,-15,·,
O=C(O)c1cccc(N2C(=O)c3cccc4c(Cl)ccc(c34)C2=O)c1,0,0,-4,-1,0,·,
COc1cc(NC(=O)CCN2CCOCC2)cc(OC)c1,0,-3,-1,1,3,·,
Cc1ccc(NC(=O)C2COc3ccccc3O2)cc1C (stereo not given),-3,-4,0,4,-12,·,
CC(=O)Cn1cnc2c(sc3nc(C)cc(C)c32)c1=O,-7,-6,6,4,-2,·,
CCOC(=O)c1sc(=NC(=O)c2ccc(C)cc2)n(C)c1C,-1,-5,1,5,-124,·,
Cc1cccc(COC[C@H](CC(C)C)N2CCN(C(=O)c3ccc(C(C)(C)C)cc3)CCC2=O)c1,4,2,·,·,·,·,
N=c1c2c(-c3ccccc3)c(-c3ccccc3)n(Cc3ccco3)c2ncn1Cc1ccccc1,5,20,28,35,100*,62*,FLuc counter=23
COc1cccc(-c2cc(-c3cccnc3)nc(N)c2C#N)c1,7,-6,6,2,59*,12,
Cc1cc(-c2ccc(C)c(S(=O)(=O)N3CCN(c4ccccn4)CC3)c2)on1,8,28,-3,0,13,·,
O=C(CN1C(=O)c2ccccc2S1(=O)=O)NCc1cccnc1,1,-2,-2,-1,31,·,
COc1ccc(C(=O)N2CCCCC2c2cc(C(=O)NCc3ccc(F)cc3)no2)cc1 (stereo not given),6,-3,·,·,·,·,
O=C(Nc1nc2ccccc2s1)c1ccccc1[N+](=O)[O-],8,-13,-1,2,-29,·,
SMILES,ABHD5 PLIN5 PPI,Granule exo inh,UPR XBP1 act,UPR CHOP act,Mdm2 MdmX PPI,Mdm2 MdmX conf,others
Cc1ccccc1NC(=S)NCc1ccc2c(c1)cc(C)n2C,-4,-5,1,-2,68*,48*,FLuc counter=62*
COc1ccc(C(CCNCc2ccc(N(C)C)cc2)c2ccccc2OC)cc1 (stereo not given),4,16,-3,-1,54*,29,
COc1cccc(/C=N/Nc2cc(N3CCOCC3)ncn2)c1O,6,15,-3,0,73*,61*,FLuc counter=63*
COc1ccc(/C=N/OC/C(O)=C(\C#N)c2nc3ccccc3[nH]2)cc1OC,5,4,-2,-2,73*,25,
CCN(Cc1ccc(OC)c(F)c1)C(=O)c1cc2ccccc2o1,-6,-15,10,2,30,·,
N#Cc1cccc(NC(=O)c2cc(C3CCCCN3C(=O)c3ccccc3)on2)c1 (stereo not given),-3,-2,·,·,·,·,
Cn1nc(CC(=O)NCCN2C(=O)CSC2=O)c2ccccc2c1=O,-4,-5,1,-1,23,·,
CC1(C)OC(C)(C)/C(=C\c2ccc(OCC(N)=O)cc2)C1=O,6,1,0,0,11,·,
CNC(=O)/C(C#N)=C/c1c(N2CCN(c3ccccc3)CC2)nc2c(C)cccn2c1=O,2,26,-4,1,3,·,
CCSc1nc(N)c(C#N)c(-c2ccco2)c1C#N,-1,2,6,1,10,·,
CCC(C(=O)O/N=C(\N)c1ccc(Cl)cc1)c1ccccc1 (stereo not given),-8,0,-1,0,64*,14,
O=C(CSc1c2c(nc3cc(Cl)ccc13)CCCC2)NCCCN1CCOCC1,20,12,-2,0,22,·,
CN(C)c1ccc(C2CNC(c3ccc(Cl)c([N+](=O)[O-])c3)c3[nH]c4ccccc4c32)cc1 (stereo not given),4,-2,-1,-1,54*,29,FLuc counter=62*
CCOC(=O)c1cnc(SCC(=O)Nc2sc(C)c(C)c2C#N)nc1N,1,1,3,2,72*,7,
CSc1nc(SCC(=O)NCc2ccco2)c2c3c(sc2n1)COC(C)(C)C3,12,1,11,-1,51*,41*,FLuc counter=68*
Cc1nc2ccccn2c1-c1csc(Nc2cccc(C(=O)O)c2)n1,-14,13,-4,0,-19,·,
CCOC(=O)c1ccc(NC(=O)c2c(N)n(Cc3ccccc3)c(=O)[nH]c2=O)cc1,-7,9,11,5,96*,31,
Cn1c(C(=O)N2CCN(c3ccc(Cl)cc3)CC2)cc2c(=O)[nH]c3ccccc3c21,1,3,2,0,25,·,
O=C(Nc1ccc(Cl)cc1)N1CCCN(c2ccc(C(F)(F)F)cc2[N+](=O)[O-])CC1,-3,10,-3,1,13,·,
CCOC(=O)c1cc2c(N)c(C(=O)c3cc(C#N)c(SC)nc3C)sc2nc1C,-2,2,8,7,50*,25,

# Assay outcomes (PubChem)
